From ChEMBL document CHEMBL1125299, “Novel positive inotropic agents: synthesis and biological activities of 6-(3-amino-2-hydroxypropoxy)-2(1H)-quinolinone derivatives” (1992) come the findings set out here.

Test [1] is filed under the species Canis familiaris. As to the kind of experiment: The inotropic effect tested in vitro by using isolated blood-perfused dog heart preparations. It counts as functional, Canis lupus familiaris. In a few lines: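 Isolated dog papillary muscle, blood-perfused by cross-circulation through cannulated arteries from a pentobarbital-anesthetized, heparinized donor dog. Intra-arterial microsyringe injection; developed tension recorded. Activity ratio = amrinone ED50 (half-maximal amrinone response) / test-compound dose producing an equal response.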

The species entered for test [2] is Canis familiaris. Description: The chronotropic effect tested in vitro by using isolated blood-perfused dog heart preparations. It counts as functional, Canis lupus familiaris. The method, boiled down: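 Isolated dog sinoatrial node preparation, cross-circulated through cannulated arteries with blood from a pentobarbital-anesthetized, heparinized donor dog. Compounds were given intra-arterially by microsyringe, and sinus rate was recorded. Reported as an activity ratio: amrinone ED50 (dose giving half-maximal amrinone response) divided by the test-compound dose producing the same response.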

On to `COc1ccc(CNCC(O)COc2cccc3nc(O)ccc23)cc1OC` (stereo unspecified), for which the Activity in test [1] and in test [2] was 0 in each case.
For `COc1ccc(CNCC(O)COc2ccc3[nH]c(=O)ccc3c2)cc1OC` (stereo unspecified) [TOBORINONE], the Activity amounted to 5.2 in test [1] and 0 in test [2].
Taken in the same sequence, the figures for `Cc1ccc(CN(C)CC(O)COc2ccc3nc(O)ccc3c2)cc1` (stereo unspecified) were 1.7 and 0.
Taken in the same sequence, the figures for `CN(CCCSc1ccccc1)CC(O)COc1ccc2nc(O)ccc2c1` (stereo unspecified) were 1.3 and 4.3.
For `COc1cccc(CNCC(O)COc2ccc3nc(O)ccc3c2)c1` (stereo unspecified), the Activity came out at 3.8 in test [1] and 0 in test [2].
Taken in the same sequence, the figures for `COc1ccc(CN(C)CC(O)COc2ccc3nc(O)ccc3c2)cc1` (stereo unspecified) were 2.8 and 0.2.
Taken in the same sequence, the figures for `CN(Cc1ccc(F)cc1)CC(O)COc1ccc2nc(O)ccc2c1` (stereo unspecified) were 2.8 and 0.
In the case of `Oc1ccc2cc(OCC(O)CNCCc3ccccc3)ccc2n1` (stereo unspecified), the Activity in test [1] is reported as 1.5; in test [2], 0.
As for `CN(Cc1ccncc1)CC(O)COc1ccc2nc(O)ccc2c1` (stereo unspecified), the Activity was 2.3 in test [1] and 0.1 in test [2].
As to `CCN(CCc1ccccc1)CC(O)COc1ccc2nc(O)ccc2c1` (stereo unspecified), the Activity in test [1] was determined as 6.9; in test [2], 0.8.
Taken in the same sequence, the figures for `COc1ccc(CNCC(O)COc2ccc3ccc(O)nc3c2)cc1OC` (stereo unspecified) were 0 and -0.2.
The corresponding values for `CCN(CCCc1ccccc1)CC(O)COc1ccc2nc(O)ccc2c1` (stereo unspecified) are 3.2 and 0.2.
Taken in the same sequence, the figures for `Oc1ccc2cc(OCC(O)CNCCCc3ccccc3)ccc2n1` (stereo unspecified) were 3.6 and 0.4.
Turning to `COc1ccc(CNCC(O)COc2cc(C)c3nc(O)ccc3c2)cc1OC` (stereo unspecified), the values for the Activity in test [1] and in test [2] were 0.5 and 0, respectively.
Taken in the same sequence, the figures for `COc1ccc(CCNCC(O)COc2ccc3nc(O)ccc3c2)cc1OC` (stereo unspecified) were 1.7 and -0.5.
Taken in the same sequence, the figures for `CN(CCS(=O)(=O)c1ccccc1)CC(O)COc1ccc2nc(O)ccc2c1` (stereo unspecified) were 2.1 and 0.1.
Taken in the same sequence, the figures for `CCN(Cc1ccccc1)CC(O)COc1cc(C)c2nc(O)ccc2c1` (stereo unspecified) were 0.8 and -0.4.
In the case of `CCN(Cc1ccccc1)CC(O)COc1ccc2nc(O)ccc2c1` (stereo unspecified), the values for the Activity in test [1] and in test [2] were 4 and 0, respectively.
Taken in the same sequence, the figures for `CN(Cc1cccnc1)CC(O)COc1ccc2nc(O)ccc2c1` (stereo unspecified) were 1.7 and 0.3.
Regarding `Oc1ccc2cc(OCC(O)CNCc3ccccn3)ccc2n1` (stereo unspecified), the Activity in test [1] came out at 0.6; in test [2], 0.
Taken in the same sequence, the figures for `CN(Cc1ccccc1)CC(O)COc1ccc2nc(O)c(C#N)cc2c1` (stereo unspecified) were 1.6 and 1.1.
Taken in the same sequence, the figures for `COc1ccc(CNCC(O)COc2ccc3nc(O)ccc3c2)cc1` (stereo unspecified) were 4.9 and 0.
Taken in the same sequence, the figures for `Oc1ccc2cc(OCC(O)CNCc3ccc(F)cc3)ccc2n1` (stereo unspecified) were 3.5 and 0.
As for `CN(CCN(C)c1ccccc1)CC(O)COc1ccc2nc(O)ccc2c1` (stereo unspecified), the Activity in test [1] stood at 5; in test [2], 0.
Taken in the same sequence, the figures for `COc1ccc(CNCC(O)COc2cccc3ccc(O)nc23)cc1OC` (stereo unspecified) were 0 and 0.
The corresponding values for `CN(Cc1ccc(Cl)cc1)CC(O)COc1ccc2nc(O)ccc2c1` (stereo unspecified) are 4 and 0.1.
Taken in the same sequence, the figures for `Oc1ccc2cc(OCC(O)CNCc3cccs3)ccc2n1` (stereo unspecified) were 3.1 and 0.8.
For the compound `CN(Cc1ccccn1)CC(O)COc1ccc2nc(O)ccc2c1` (stereo unspecified), the Activity was found to be 2.2 in test [1] and 0 in test [2].
The corresponding values for `CN(Cc1ccccc1)CC(O)COc1ccc2c(c1)CCC(=O)N2` (stereo unspecified) are 0.1 and -0.2.
Taken in the same sequence, the figures for `CCN(Cc1ccccc1)CC(O)COc1cc(F)c2nc(O)ccc2c1` (stereo unspecified) were 4.1 and 0.
In the case of `Oc1ccc2cc(OCC(O)CNCc3ccccc3)ccc2n1` (stereo unspecified), the Activity is given as 2.2 in test [1] and 0 in test [2].
Taken in the same sequence, the figures for `CN(Cc1ccccc1)CC(O)COc1ccc2nc(O)ccc2c1` (stereo unspecified) were 5.1 and 0.
For the compound `CN(CCc1ccccn1)CC(O)COc1ccc2nc(O)ccc2c1` (stereo unspecified), the Activity is 2.2 in test [1] and 0 in test [2].
As to `CN(CC[S+]([O-])c1ccccc1)CC(O)COc1ccc2nc(O)ccc2c1` (stereo unspecified), the Activity in test [1] is given as 2.3; in test [2], 0.
Taken in the same sequence, the figures for `CN(CCCN(C)c1ccccc1)CC(O)COc1ccc2nc(O)ccc2c1` (stereo unspecified) were 1.3 and 0.
The corresponding values for `Oc1ccc2cc(OCC(O)CNCc3ccc(Cl)cc3)ccc2n1` (stereo unspecified) are 4.9 and 0.
Take `CN(CCSc1ccccc1)CC(O)COc1ccc2nc(O)ccc2c1` (stereo unspecified): the values for the Activity in test [1] and in test [2] were 4.5 and -1.1, respectively.
Taken in the same sequence, the figures for `CCN(CCOc1ccccc1)CC(O)COc1ccc2nc(O)ccc2c1` (stereo unspecified) were 5.3 and 0.
